{"source": "the M2OR odorant receptor database"}
{"target": "T1, OR2W1 (Homo sapiens) (UniProt Q9Y3N9)", "T1 sequence (whole entry)": "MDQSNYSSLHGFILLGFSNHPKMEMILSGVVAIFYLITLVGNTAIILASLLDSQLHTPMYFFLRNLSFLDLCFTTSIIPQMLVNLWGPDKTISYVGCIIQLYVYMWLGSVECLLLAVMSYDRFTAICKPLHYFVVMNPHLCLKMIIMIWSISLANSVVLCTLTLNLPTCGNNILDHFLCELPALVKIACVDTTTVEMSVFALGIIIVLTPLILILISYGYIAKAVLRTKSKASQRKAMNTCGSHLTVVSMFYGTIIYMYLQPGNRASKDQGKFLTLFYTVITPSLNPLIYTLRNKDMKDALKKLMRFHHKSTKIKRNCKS", "conditions": "stereoisomer not certain", "method_in_brief": "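Whether a receptor–molecule pair is responsive (active) rests on the original authors' judgment that its measured signal was statistically different from baseline. Pairs without that judgment are non-responsive (inactive). Sources used varied assay methods, commonly transient luciferase assays in mammalian cell lines.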"}
{"smiles": "CCC(S)C(C)=O", "note": "(centres undefined)", "odorant receptor agonist call": "inactive"}
{"smiles": "CCC(=O)C(C)S", "note": "(centres undefined)", "odorant receptor agonist call": "inactive"}
{"smiles": "CCc1ncc(C)nc1CC", "odorant receptor agonist call": "inactive"}
{"smiles": "CCCC(O)CC(=O)OCC", "note": "(centres undefined)", "odorant receptor agonist call": "inactive"}
{"smiles": "CCC(C(=O)O)c1ccccc1", "note": "(centres undefined)", "odorant receptor agonist call": "inactive"}
{"smiles": "CCCCCCCCCS", "odorant receptor agonist call": "active"}
{"smiles": "O=C(c1ccccc1)c1ccccc1", "odorant receptor agonist call": "active"}
{"smiles": "CCc1ccc(O)c(OC)c1", "odorant receptor agonist call": "inactive"}
{"smiles": "CCCC(=O)C(C)CC", "note": "(centres undefined)", "odorant receptor agonist call": "inactive"}
{"smiles": "CCCCCCCC1CCCC(=O)O1", "note": "(centres undefined)", "odorant receptor agonist call": "inactive"}
{"smiles": "CCCCCCCCC=CC=O", "odorant receptor agonist call": "inactive"}
{"smiles": "CCCC(=O)C(C)=O", "odorant receptor agonist call": "active"}
{"smiles": "CCCCC(=O)C(C)=O", "odorant receptor agonist call": "inactive"}
{"smiles": "C=Cc1ccc(OCCCCOc2ccc(C=C)cc2)cc1", "odorant receptor agonist call": "inactive"}
{"smiles": "CC(C)CC=O", "odorant receptor agonist call": "inactive"}
{"smiles": "CCOC(C)=O", "odorant receptor agonist call": "inactive"}
{"smiles": "Cc1occc(=O)c1O", "odorant receptor agonist call": "inactive"}
{"smiles": "Cc1cccc(O)c1", "odorant receptor agonist call": "inactive"}
{"smiles": "C=C(C)C1CCC(C)C(=O)C1", "note": "(centres undefined)", "odorant receptor agonist call": "active"}
{"smiles": "CC=CC(=O)C(C)CC", "note": "(centres undefined)", "odorant receptor agonist call": "inactive"}
{"smiles": "CC(=O)C1=NCCS1", "odorant receptor agonist call": "inactive"}
{"smiles": "c1ccccc1", "odorant receptor agonist call": "inactive"}
{"smiles": "CC(=O)CC(=O)CC(C)C", "odorant receptor agonist call": "active"}
{"smiles": "CCCCC(C)CCC(=O)O", "note": "(centres undefined)", "odorant receptor agonist call": "inactive"}
{"smiles": "CCCCOC=O", "odorant receptor agonist call": "active"}
{"smiles": "CCCCCO", "odorant receptor agonist call": "inactive"}
{"smiles": "Cc1occc1S", "odorant receptor agonist call": "inactive"}
{"smiles": "CCCCCCCCS", "odorant receptor agonist call": "active"}
{"smiles": "CC=CC(=O)C1=C(C)C=CCC1(C)C", "odorant receptor agonist call": "inactive"}
{"smiles": "C=CC(=O)CC=CCC", "odorant receptor agonist call": "inactive"}
{"smiles": "Cc1c[nH]c2ccccc12", "odorant receptor agonist call": "inactive"}
{"smiles": "CCCCC(=O)CC", "odorant receptor agonist call": "active"}
{"smiles": "CSCSC", "odorant receptor agonist call": "inactive"}
{"smiles": "CC(=O)c1ccccc1N", "odorant receptor agonist call": "inactive"}
